AHR act – human AHR activation | P35869 | AHR-responsive luciferase reporter cells, luminescence | activation, % at 5 µM | hit rate 2.5% among 320,000; in the data active means activation above about 47%
procasp7 counter – counter-screen for procaspase-3 activators: activators of human procaspase-7. P55210. recombinant procaspase-7, Ac-DEVD-pNA absorbance 405 nm; D23A/D198A/D206A triple mutant, cannot self-cleave; scale: DMSO 0, 5 µM enzyme 100. activation, % at 8.5 µM. hit rate 0.093% among 330,000;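 active means percent activation above the screen-wide mean plus 3 SD, cut at about 25% in these data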
Target sequence (P55210 whole entry D23A/D198A/D206A): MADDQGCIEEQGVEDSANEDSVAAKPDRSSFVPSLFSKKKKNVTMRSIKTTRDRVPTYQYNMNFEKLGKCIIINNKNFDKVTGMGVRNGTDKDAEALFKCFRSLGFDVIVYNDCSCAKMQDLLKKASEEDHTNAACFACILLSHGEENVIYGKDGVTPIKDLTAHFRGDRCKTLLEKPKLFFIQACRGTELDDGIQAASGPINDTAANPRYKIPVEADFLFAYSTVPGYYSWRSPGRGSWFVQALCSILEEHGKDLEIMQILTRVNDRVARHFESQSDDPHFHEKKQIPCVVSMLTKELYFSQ
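buffer or medium = Zinc-free HEPES/NaCl buffer, pH 7.4 | material = Procaspase-7 triple mutant (PC-7 D3A) | input = 2 µM procaspase-7 mutant as dispensed | signal = Epi-absorbance of released pNA at 405 nm, two timepoints | timing = 1 h preincubation, 2 h reaction | replicates = singlicate compound testing | evaluation = % activation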
proCasp3 act – activates human procaspase-3 | P42574 | recombinant procaspase-3 D3A, Ac-DEVD-pNA absorbance 405 nm | activation, % at 8.5 µM | hit rate 0.11% among 330,000 | AID 463141;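 active means activation above the mean of all tested compounds plus 3 SD, cut at about 21% in these data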
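System: Procaspase-3 D3A mutant. Medium: Zinc-free 300 mM NaCl, 50 mM HEPES, 0.01% Triton X-100. Schedule: 1 h preincubation plus 2 h reaction at 25 °C. Measured by: 405 nm absorbance of p-nitroaniline, reads at 0 and 120 min. Read-out: percent activation relative to control range.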
PolyA inhibitor – inhibitors of polyadenylation in S. cerevisiae; S. cerevisiae SKY197-pL101 polyadenylation reporter, beta-gal luminescence; efflux-impaired pdr1/pdr3 knockout yeast; score 100 = 6 SD above DMSO; activity score, % at 12 µM; hit rate 0.02% among 300,000;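 active means lowest replicate activity score at least 50, where 100 means six control SD above control mean; inconclusive means lowest score under 50 but half or more replicates reach 50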;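 further: yeast exposed to compound for 9 h at 30 °C; higher score means more reporter readthrough which indicates perturbed polyadenylation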
Each line names hits and unclear results; the compound was inactive in the other large screens. An excerpt weighted towards active compounds, which were near 2.6% of everything screened.

O=S(=O)(c1ccccc1)N(CC(O)Cn1c2ccccc2c2ccccc21)c1ccccc1 (stereo not drawn)	AHR act 64
O=S1(=O)CCOCCCN1Cc1ccccc1F	none
CC(=O)NS(=O)(=O)c1ccc(NC(=O)/C=C/c2cn(-c3ccccc3)nc2-c2ccccc2)cc1	none
Cc1ccc(/C=C(\C#N)c2nc3ccccc3[nH]2)s1	AHR act 92.8
OCC(O)/C=N/Nc1nc2ccccc2s1 (stereo not drawn)	none
N#C/C(=C\c1ccc(Sc2ccc(Cl)cc2)o1)c1nc2ccccc2[nH]1	none (no result: PolyA inhibitor)
O=C(Nc1cccc2ccccc12)/C(Cl)=C/c1ccccc1	AHR act 67.6
C(=C\c1nccc2c1[nH]c1ccccc12)/c1ccccc1	AHR act 62.2
COc1ccc(C(=O)N/N=C/c2ccc(OC(=O)c3ccccc3)cc2)cc1	none
O=S(=O)(Nc1cccc(-c2cn3c(n2)SCC3)c1)c1ccccc1	none
COc1cc(/C=N/NC(=O)c2cc(-c3ccc4c(c3)OCO4)n[nH]2)ccc1O	AHR act 128
COc1ccc(Nc2nc(-c3sc(N)nc3C)cs2)cc1	none
C/C(CC(=O)Nc1cc(Cl)ccc1Cl)=N\NC(=O)c1ccccc1Br	AHR act 71.3
COc1ccc(-c2nnc(Nc3nc4c(OC)cccc4s3)o2)c(OC)c1	none
Cn1nc(C(=O)Nc2cc(Cl)ccc2N2CCCC2)c2ccccc2c1=O	AHR act 64 (no result: PolyA inhibitor)
CCOc1ccccc1N=NC1C(=O)N(C(N)=S)N=C1C (stereo not drawn)	AHR act 65
O=S(=O)(/C=C/c1ccccc1)N1CCN(c2nc(-c3ccccc3)nc3ccccc23)CC1	none
COc1ccc(OCC(O)CNC(=O)Nc2cc(F)ccc2C)cc1 (stereo not drawn)	none
N#CCCn1c2ccccc2c2nc3ccccc3nc21	AHR act 70.5
O=S(=O)(c1c(F)cccc1F)C1CCN(S(=O)(=O)c2ccc3c(c2)OCCO3)CC1	none (no result: PolyA inhibitor)
CCc1cccc(NC(=S)Nc2cccc3ccccc23)c1	AHR act 78
Cc1ccccc1C(=O)NC(=S)NCc1ccccc1	none
O=C(c1ccc(CS(=O)(=O)c2c(Cl)cccc2Cl)o1)N1CCN(c2ccccn2)CC1	AHR act 93.8
Clc1ccc(-c2nnc(-c3ccccc3)o2)cn1	none (no result: AHR act, procasp7 counter, proCasp3 act)
COc1ccc(NC(=O)c2cc(C(C)C)on2)c(OC)c1	none
COc1ccccc1C(=O)N/N=C/c1ccc2c(c1)OCO2	AHR act 50
O=C(N/N=C/c1cccc(OC2CSC2)c1)c1ccccc1O	none
CCOc1ccc(NC(=O)/C(C=Nc2ccccc2)=C(\C)O)cc1	none
O=C(CN1C(=O)NC2(CCCC2)C1=O)NNC(=O)c1ccc(Cl)cc1	none (no result: PolyA inhibitor)
COc1ccc(OC)c(Nc2ncnc3sccc23)c1	none
COc1ccc(OC)c(NC(=O)C(=S)NC2CCCCC2)c1	AHR act 70.3
COc1cccc2c1C(=O)c1c(O)c3c(c(O)c1C2=O)C[C@](O)(C(C)=O)C[C@H]3O[C@@H]1C[C@@H](N)[C@@H](O)[C@@H](C)O1	AHR act 65
O=C(Nc1ccc2c(c1)OCO2)N1CCOCC1	PolyA inhibitor inconclusive
Cc1ccsc1/C=N/NC(=O)CC(=O)NCC(C)C	none
CCCCNC(=S)N/N=C/c1ccc(C)s1	AHR act 74.6
Cc1cc(/C=C2/NC(=O)N(Cc3ccccc3F)C2=O)c(C)n1C(C)C	AHR act 114
CCSC1=N/C(=C\C=C2/Oc3ccccc3N2CC)C(=O)S1	AHR act 74.5
COC(=O)Nc1ccc2c(c1)OCO2	none
CC(C)c1nc2cc(C(=O)N3CCNC(=O)C3c3ccc(F)cc3)ccc2o1 (stereo not drawn)	none
Fc1ccc(Br)cc1C1C=C(c2cccnc2)Nc2ncnn21 (stereo not drawn)	AHR act 58.8
O=[N+]([O-])c1ccccc1C1Nc2cccc3cccc(c23)N1	AHR act 74.8
O=C(NCCCCc1ccccc1)Nc1ccc(F)cc1	none
CC1=NN(C(N)=S)C(=O)C1N=Nc1ccccc1C (stereo not drawn)	AHR act 57
CCN(CC)CCn1c2ccccc2c2nc3ccccc3nc21	AHR act 63.6
Cc1cccc(-n2c(O)cnc2Nc2nc(C)cc(C)n2)c1	AHR act 64.8
CN1/C(=C\C(=S)NC(=O)c2ccccc2Cl)C(C)(C)c2ccccc21	none

Screening results from PubChem BioAssay.
